The subject of series [1] is Staphylococcus aureus. In words: Antibacterial activity against methicillin-resistant Staphylococcus aureus USA500 assessed as inhibition of visible growth by broth microdilution method. Type of series: functional.
Series [2] deals with Staphylococcus aureus. The experiment in a line: Antibacterial activity against methicillin-resistant Staphylococcus aureus NRS194 assessed as inhibition of visible growth by broth microdilution method. The class given is functional. Background: Dilution methods test growth across graded concentrations, often in twofold steps.
Series [3] relates to Staphylococcus aureus. The experiment in a line: Antibacterial activity against methicillin-resistant Staphylococcus aureus NRS107 assessed as inhibition of visible growth by broth microdilution method. The class given is functional.
The test system of series [4] is Staphylococcus aureus. In words: Antibacterial activity against methicillin-resistant Staphylococcus aureus NRS108 assessed as inhibition of visible growth by broth microdilution method. The class given is functional.
The subject of series [5] is Staphylococcus aureus. The experiment in a line: Antibacterial activity against methicillin-resistant Staphylococcus aureus USA300 assessed as inhibition of visible growth by broth microdilution method. Type of series: functional.
Series [6] relates to Staphylococcus aureus. The experiment in a line: Antibacterial activity against methicillin-resistant Staphylococcus aureus USA200 assessed as inhibition of visible growth by broth microdilution method. Type of series: functional.
For series [7], the system named is Staphylococcus aureus. In words: Antibacterial activity against vancomycin-intermediate Staphylococcus aureus HIP07256 assessed as inhibition of visible growth by broth microdilution method. Type of series: functional.
Series [8] has as its system Staphylococcus aureus. The experiment in a line: Antibacterial activity against methicillin-resistant Staphylococcus aureus USA100 assessed as inhibition of visible growth by broth microdilution method. The class given is functional.
The subject of series [9] is Staphylococcus aureus. In words: Antibacterial activity against methicillin-resistant Staphylococcus aureus USA1100 assessed as inhibition of visible growth by broth microdilution method. The class given is functional.
The test system of series [10] is Staphylococcus aureus. In words: Antibacterial activity against methicillin-resistant Staphylococcus aureus ATCC 43300 assessed as inhibition of visible growth by broth microdilution method. The class given is functional.
Series [11] deals with Staphylococcus aureus. The experiment in a line: Antibacterial activity against vancomycin-resistant Staphylococcus aureus assessed as inhibition of visible growth by broth microdilution method. The class given is functional.
For the next series, the system named is HeLa. In words: Cytotoxicity against human HeLa cells assessed as cell viability at 11 ug/ml by MTS assay. The class given is cell-based.
Series [12] deals with Staphylococcus aureus. In words: Antibacterial activity against methicillin-resistant Staphylococcus aureus USA800 assessed as inhibition of visible growth by broth microdilution method. Type of series: functional.
Series [13] concerns Staphylococcus aureus. The experiment in a line: Antibacterial activity against methicillin-resistant Staphylococcus aureus NRS119 assessed as inhibition of visible growth by broth microdilution method. The class given is functional.
In series [14] the test system is Staphylococcus aureus. In words: Antibacterial activity against methicillin-resistant Staphylococcus aureus USA400 assessed as inhibition of visible growth by broth microdilution method. Type of series: functional.
Series [15] has as its system Staphylococcus aureus. In words: Antibacterial activity against vancomycin-intermediate Staphylococcus aureus LIM 3 assessed as inhibition of visible growth by broth microdilution method. The class given is functional.
In series [16] the test system is Staphylococcus aureus. The experiment in a line: Antibacterial activity against vancomycin-intermediate Staphylococcus aureus ATCC 700699 assessed as inhibition of visible growth by broth microdilution method. The class given is functional.
For series [17], the system named is Staphylococcus aureus. In words: Antibacterial activity against methicillin-resistant Staphylococcus aureus USA700 assessed as inhibition of visible growth by broth microdilution method. The class given is functional.
Series [18] relates to Staphylococcus aureus. The experiment in a line: Antibacterial activity against methicillin-resistant Staphylococcus aureus USA1000 assessed as inhibition of visible growth by broth microdilution method. The class given is functional.
The test system of series [19] is Staphylococcus aureus. The experiment in a line: Bactericidal activity against methicillin-resistant Staphylococcus aureus USA300 assessed as time required to complete elimination of bacteria by 3-log10 by time-kill assay. The class given is functional. In outline: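 Viable counts (CFU) followed over a 12-hour window; endpoint is a 3-log10 fall in CFU.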
A short description of series [20]: Aqueous solubility of compound in phosphate buffer assessed as solubility limit after 2 hrs by turbidity analysis. The class given is physicochemical.

The results in this text go back to ChEMBL document CHEMBL3124870, “Discovery and characterization of potent thiazoles versus methicillin- and vancomycin-resistant Staphylococcus aureus” (J Med Chem, 2014).

In brackets after ≈: the same amount, converted by molar mass.

Broadly, the MIC is the smallest concentration in the dilution series that meets the test's criterion for growth inhibition. In the case of `C/C(=N\NC(=N)N)c1sc(-c2ccc(C(C)(C)C)cc2)nc1C`, the MIC was found to be 1.3 µg/mL (≈ 3.95 µM) in the series on Staphylococcus aureus [1]; 2.6 µg/mL (≈ 7.89 µM) in the series on Staphylococcus aureus [2]; 1 µg/mL (≈ 3.04 µM) in the series with Staphylococcus aureus [3]; 1.9 µg/mL (≈ 5.77 µM) in the series on Staphylococcus aureus [4]; 1.3 µg/mL (≈ 3.95 µM) in the series on Staphylococcus aureus [5]; 2.6 µg/mL (≈ 7.89 µM) in the series on Staphylococcus aureus [6]. For the same molecule, the MIC in the series with Staphylococcus aureus [7] came out at 1.9 µg/mL (≈ 5.77 µM); in the series on Staphylococcus aureus [8] it was 1.3 µg/mL (≈ 3.95 µM); with Staphylococcus aureus [9] it was 1.9 µg/mL (≈ 5.77 µM); with Staphylococcus aureus [10], 1.9 µg/mL (≈ 5.77 µM); in the series with Staphylococcus aureus [11] it was 1.6 µg/mL (≈ 4.86 µM); in the series on Staphylococcus aureus [12], 1.3 µg/mL (≈ 3.95 µM). The minimum inhibitory concentration (MIC) turned out to be 1.9 µg/mL (≈ 5.77 µM) in the series with Staphylococcus aureus [13], 1.9 µg/mL (≈ 5.77 µM) in the series on Staphylococcus aureus [14], 1.6 µg/mL (≈ 4.86 µM) in the series on Staphylococcus aureus [15] and 1.6 µg/mL (≈ 4.86 µM) in the series on Staphylococcus aureus [16]. The Activity entry in the series with HeLa was “Non-toxic”.

Take `C/C(=N\NC(=N)N)c1sc(-c2ccc3ccccc3c2)nc1C`: the MIC was 2.6 µg/mL (≈ 8.04 µM) with Staphylococcus aureus [1]; 1.9 µg/mL (≈ 5.87 µM) with Staphylococcus aureus [2]; 1.9 µg/mL (≈ 5.87 µM) in the series with Staphylococcus aureus [3]; 1.9 µg/mL (≈ 5.87 µM) in the series on Staphylococcus aureus [4]; 2.6 µg/mL (≈ 8.04 µM) with Staphylococcus aureus [6]; 2.6 µg/mL (≈ 8.04 µM) with Staphylococcus aureus [17]. For the same molecule, the minimum inhibitory concentration (MIC) in the series on Staphylococcus aureus [7] was 2.6 µg/mL (≈ 8.04 µM); with Staphylococcus aureus [10] it was 3.8 µg/mL (≈ 11.7 µM); in the series with Staphylococcus aureus [13] it was 3.8 µg/mL (≈ 11.7 µM); with Staphylococcus aureus [16], 3.2 µg/mL (≈ 9.89 µM). Moreover, in the series on HeLa, the Activity result is listed as “Non-toxic”.

For the molecule `C/C(=N\NC(=N)N)c1sc(-c2ccc(C3=CCCCC3)cc2)nc1C`, the MIC in the series on Staphylococcus aureus [1] was 1 µg/mL (≈ 2.83 µM); in the series on Staphylococcus aureus [2], 0.8 µg/mL (≈ 2.26 µM); in the series with Staphylococcus aureus [3], 0.6 µg/mL (≈ 1.7 µM); with Staphylococcus aureus [4], 1.7 µg/mL (≈ 4.81 µM); in the series on Staphylococcus aureus [5], 1.2 µg/mL (≈ 3.39 µM); in the series on Staphylococcus aureus [6], 1 µg/mL (≈ 2.83 µM). The minimum inhibitory concentration (MIC) was 1.2 µg/mL (≈ 3.39 µM) with Staphylococcus aureus [17]; 0.8 µg/mL (≈ 2.26 µM) in the series with Staphylococcus aureus [7]; 1 µg/mL (≈ 2.83 µM) in the series on Staphylococcus aureus [8]; 1.2 µg/mL (≈ 3.39 µM) with Staphylococcus aureus [10]; 1.2 µg/mL (≈ 3.39 µM) with Staphylococcus aureus [11]; 0.8 µg/mL (≈ 2.26 µM) in the series with Staphylococcus aureus [12]. The minimal inhibitory concentration (MIC) in the series with Staphylococcus aureus [13] was 0.6 µg/mL (≈ 1.7 µM); in the series with Staphylococcus aureus [15], 0.8 µg/mL (≈ 2.26 µM); in the series on Staphylococcus aureus [18] it was 0.8 µg/mL (≈ 2.26 µM); in the series on Staphylococcus aureus [16] it was 0.5 µg/mL (≈ 1.41 µM). In the series with HeLa, the Activity result was “Non-toxic”.

On to `C/C(=N\NC(=N)N)c1sc(-c2ccc(C3CCCCC3)cc2)nc1C`, for which the MIC is 0.9 µg/mL (≈ 2.53 µM) in the series with Staphylococcus aureus [1]; 0.7 µg/mL (≈ 1.97 µM) in the series on Staphylococcus aureus [2]; 0.6 µg/mL (≈ 1.69 µM) with Staphylococcus aureus [3]; 1.5 µg/mL (≈ 4.22 µM) with Staphylococcus aureus [4]; 0.7 µg/mL (≈ 1.97 µM) in the series on Staphylococcus aureus [5]; 1.2 µg/mL (≈ 3.38 µM) with Staphylococcus aureus [6]. Moreover, the MIC in the series with Staphylococcus aureus [17] stood at 1.5 µg/mL (≈ 4.22 µM); in the series with Staphylococcus aureus [7] it was 0.7 µg/mL (≈ 1.97 µM); with Staphylococcus aureus [8], 0.7 µg/mL (≈ 1.97 µM); in the series with Staphylococcus aureus [9], 0.7 µg/mL (≈ 1.97 µM); in the series with Staphylococcus aureus [10], 1.5 µg/mL (≈ 4.22 µM); in the series on Staphylococcus aureus [11], 1.5 µg/mL (≈ 4.22 µM). Also, the MIC in the series on Staphylococcus aureus [12] was determined as 0.7 µg/mL (≈ 1.97 µM); in the series with Staphylococcus aureus [13], 0.7 µg/mL (≈ 1.97 µM); in the series on Staphylococcus aureus [14] it was 0.7 µg/mL (≈ 1.97 µM); in the series with Staphylococcus aureus [15] it was 0.5 µg/mL (≈ 1.41 µM); in the series with Staphylococcus aureus [18], 0.9 µg/mL (≈ 2.53 µM); with Staphylococcus aureus [16], 0.7 µg/mL (≈ 1.97 µM). Further, the Time in the series with Staphylococcus aureus [19] came to 6 h. For the same molecule, in the series with HeLa, the Activity entry was “Non-toxic”.

Usually solubility (kinetic) stands for the concentration staying in solution when a stock, usually in DMSO, is diluted into the medium. Consider `COC(=O)[C@H]1[C@H]2C[C@@H]3c4[nH]c5cc(OC)ccc5c4CCN3C[C@H]2C[C@@H](OC(=O)c2cc(OC)c(OC)c(OC)c2)[C@@H]1OC` [RESERPINE], for which the solubility (kinetic) at 2 h in series [20] amounted to 31.3 µM (≈ 19.1 µg/mL).

On to `CN[C@H](CC(C)C)C(=O)N[C@H]1C(=O)N[C@@H](CC(N)=O)C(=O)N[C@H]2C(=O)N[C@H]3C(=O)N[C@H](C(=O)N[C@H](C(=O)O)c4cc(O)cc(O)c4-c4cc3ccc4O)[C@H](O)c3ccc(c(Cl)c3)Oc3cc2cc(c3O[C@@H]2O[C@H](CO)[C@@H](O)[C@H](O)[C@H]2O[C@H]2C[C@](C)(N)[C@H](O)[C@H](C)O2)Oc2ccc(cc2Cl)[C@H]1O` [VANCOMYCIN], for which the minimum inhibitory concentration (MIC) with Staphylococcus aureus [6] was found to be 0.4 µg/mL (≈ 0.276 µM). Further, the Time with Staphylococcus aureus [19] was found to be 12 h.
